Laboratory results reported in PMC7983942 (Clinical Pharmacology and Therapeutics, 2020).
Changes are numbered by the printed parent chain.

Tests used:
Assay type in all cases: in vitro ADME
[1] = biological target: T1, OATP1B1*14 (Homo sapiens, UniProt Q9Y6L6, N130D/P155T); assay: Uptake into OATP1B1 variant-transfected vs wild-type HEK293 cells; settings: for Uptake ratio as percentage of OATP1B1*14 in the same experiment: OATP1B1*14 (reference); for Uptake ratio (vs. wild‐type HEK293 cells): OATP1B1*14, 2 minutes
T1 sequence (Q9Y6L6 1-691 N130D/P155T): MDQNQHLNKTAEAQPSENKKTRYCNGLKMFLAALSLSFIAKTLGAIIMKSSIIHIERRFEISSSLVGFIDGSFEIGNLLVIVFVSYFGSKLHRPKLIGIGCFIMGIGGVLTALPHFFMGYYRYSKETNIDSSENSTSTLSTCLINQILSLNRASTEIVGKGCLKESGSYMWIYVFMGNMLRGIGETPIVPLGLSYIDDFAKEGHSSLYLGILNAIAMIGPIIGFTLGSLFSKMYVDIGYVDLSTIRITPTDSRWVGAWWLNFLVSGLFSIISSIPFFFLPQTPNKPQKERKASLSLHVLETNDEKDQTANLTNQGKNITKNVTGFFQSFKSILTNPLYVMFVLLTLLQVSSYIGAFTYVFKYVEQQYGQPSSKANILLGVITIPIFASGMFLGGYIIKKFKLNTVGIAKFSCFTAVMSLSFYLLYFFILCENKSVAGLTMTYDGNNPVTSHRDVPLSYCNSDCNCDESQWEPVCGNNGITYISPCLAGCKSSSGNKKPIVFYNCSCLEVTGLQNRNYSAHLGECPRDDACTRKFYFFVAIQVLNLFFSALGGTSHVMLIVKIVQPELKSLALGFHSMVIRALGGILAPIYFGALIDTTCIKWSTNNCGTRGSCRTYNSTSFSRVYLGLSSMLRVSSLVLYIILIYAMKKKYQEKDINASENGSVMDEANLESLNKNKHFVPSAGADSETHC

[2] = biological target: T2, OATP1B1*15 (Homo sapiens, UniProt Q9Y6L6, N130D/V174A); assay: Uptake into OATP1B1 variant-transfected vs wild-type HEK293 cells; settings: for Uptake ratio (vs. wild‐type HEK293 cells): 2 minutes
T2 sequence (Q9Y6L6 1-691 N130D/V174A): T1 sequence (Q9Y6L6 1-691 N130D/P155T) with T155P, V174A
Summary of the method: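 HEK293 cells stably expressing an OATP1B1 variant, alongside wild-type HEK293, were seeded at 0.5–1.2 × 10⁵ cells/well on poly-D-lysine plates. They grew 48 h at 37°C and 5% CO₂ in DMEM with 10% FBS, 1% pyruvate, nonessential amino acids and GlutaMAX. Substrate was 1 µM (0.5 µM where footnoted) for 2 min, then four ice-cold buffer washes and methanol lysis with internal standard. Uptake ratio (transfected/wild-type) is expressed as % of OATP1B1*14 in the same experiment; n=3 determinations.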

[3] = biological target: T3, OATP2B1 (Homo sapiens, UniProt O94956); assay: Uptake into transporter-transfected vs wild-type HEK293 cells; settings: rosuvastatin 1 µM, two to four minutes
T3 sequence (O94956 1-709): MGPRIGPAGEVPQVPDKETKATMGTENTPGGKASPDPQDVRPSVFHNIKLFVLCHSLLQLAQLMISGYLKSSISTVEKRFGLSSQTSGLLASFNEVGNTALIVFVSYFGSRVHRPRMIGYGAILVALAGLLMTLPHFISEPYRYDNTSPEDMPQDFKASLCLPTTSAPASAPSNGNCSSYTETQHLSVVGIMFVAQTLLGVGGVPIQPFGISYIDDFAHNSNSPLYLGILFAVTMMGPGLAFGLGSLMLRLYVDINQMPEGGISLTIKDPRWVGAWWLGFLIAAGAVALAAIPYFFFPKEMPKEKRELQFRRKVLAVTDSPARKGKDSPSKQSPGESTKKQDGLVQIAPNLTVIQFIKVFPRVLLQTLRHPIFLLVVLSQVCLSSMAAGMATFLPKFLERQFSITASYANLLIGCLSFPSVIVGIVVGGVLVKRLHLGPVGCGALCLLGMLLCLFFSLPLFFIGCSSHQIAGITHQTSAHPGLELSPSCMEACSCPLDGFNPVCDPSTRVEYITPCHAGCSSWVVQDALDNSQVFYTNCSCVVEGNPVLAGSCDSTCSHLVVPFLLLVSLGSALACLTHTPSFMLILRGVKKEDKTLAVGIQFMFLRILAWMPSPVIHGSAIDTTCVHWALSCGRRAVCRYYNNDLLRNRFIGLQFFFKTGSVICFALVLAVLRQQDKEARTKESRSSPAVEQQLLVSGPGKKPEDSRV
Summary of the method: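 HEK293 cells stably transfected with OATP1B1*1A, OATP1B3 or OATP2B1, plus wild-type cells, were seeded on poly-D-lysine plates. Culture was 48 h at 37°C in DMEM with 10% FBS, pyruvate, nonessential amino acids and GlutaMAX. Test compound was 1 µM for 2 min; rosuvastatin probe was 1 µM over 2–4 min. Cells were washed four times in ice-cold buffer and lysed in methanol with internal standard. Readouts were uptake ratio versus wild-type and glucuronide/probe ratio of ratios; mean ± SD, n=3 in one experiment.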

[4] = experiment 1, substrate concentration 0.5 µM

SMILES: CC(C)c1nc(N(C)S(C)(=O)=O)nc(-c2ccc(F)cc2)c1/C=C/[C@@H](O)C[C@@H](O)CC(=O)O [Rosuvastatin]
- Uptake ratio as percentage of OATP1B1*14 in the same experiment [1, 4]: 100%
- Uptake ratio as percentage of OATP1B1*14 in the same experiment ([1]; experiment 2, substrate 1 µM): 100%
- Uptake ratio (vs. wild‐type HEK293 cells) [1, 4]: 15 ± 0.2
- Uptake ratio (vs. wild‐type HEK293 cells) ([1]; experiment 2, substrate 1 µM): 40 ± 3.3
- Uptake ratio (vs. wild‐type HEK293 cells) ([1]; experiment 3, substrate 1 µM): 85 ± 5.3
- Uptake ratio as percentage of OATP1B1*14 in the same experiment [2, 4]: 15%
- Uptake ratio (vs. wild‐type HEK293 cells) [2, 4]: 2.3 ± 0.2
- Uptake ratio as percentage of OATP1B1*14 in the same experiment ([2]; experiment 2, substrate 1 µM): 13%
- Uptake ratio (vs. wild‐type HEK293 cells) ([2]; experiment 2, substrate 1 µM): 5.0 ± 0.2
- Uptake ratio (vs. wild‐type HEK293 cells), probe [3]: 71.1 ± 9.6
